Test results as given in ChEMBL document CHEMBL1154837, “Identification of antibacterial and antifungal pharmacophore sites for potent bacteria and fungi inhibition: indolenyl sulfonamide derivatives” (Eur J Med Chem, 2010).
≈ marks a conversion by molar mass, not a printed value.

Legend:
Nakaseomyces glabratus [1] = experiment: Antimicrobial activity against Candida glabrata at 200 ug/ml after 7 days; format: functional; settings: 168 h
Procedure, shortened: (§1)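 Sabouraud dextrose agar was seeded with fungal spore suspension at 10^5 cfu/mL and poured into Petri plates. Discs soaked with compound at 200 µg/mL in DMSO were placed on the agar surface. Plates were incubated at 32 °C for seven days. Results were recorded as % inhibition, with miconazole and amphotericin B as reference drugs.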

Shigella flexneri [2] = experiment: Antimicrobial activity against Shigella flexneri at 1 mg/ml by agar-well diffusion method; format: functional; settings: read-out: IZ
Procedure, shortened: (§2)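 Agar-well diffusion on nutrient agar. The surface was swabbed with 2–8 h old inocula of about 10^4–10^6 CFU/mL. Wells were 6 mm across and at least 24 mm apart. Each well received sample at 1 mg/mL in DMSO. DMSO served as negative control and imipenem as positive control. Plates were incubated at 37 °C for 24 h, and the diameter of the complete-inhibition zone was measured in mm.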

Escherichia coli [3] = experiment: Antimicrobial activity against Escherichia coli at 1 mg/ml by agar-well diffusion method; format: functional; settings: read-out: IZ; procedure, shortened: as §2
Salmonella enterica [4] = experiment: Antimicrobial activity against Salmonella typhi at 1 mg/ml by agar-well diffusion method; format: functional, Salmonella enterica subsp. enterica serovar Typhi; settings: read-out: IZ
Procedure, shortened: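 Agar-well diffusion on nutrient agar. Plates were swabbed with 2–8 h old inoculum at about 10^4–10^6 CFU/mL, and 6 mm wells were cut at least 24 mm apart. Test sample 1 mg/mL in DMSO. DMSO served as negative control and imipenem as positive control. Plates were incubated at 37 °C for 24 h, and the diameter of complete-inhibition zones was measured (mm).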

Pseudomonas aeruginosa = experiment: Antimicrobial activity against Pseudomonas aeruginosa at 1 mg/ml by agar-well diffusion method; format: functional; settings: read-out: IZ; procedure, shortened: as §2
Candida albicans [5] = experiment: Antimicrobial activity against Candida albicans at 200 ug/ml after 7 days; format: functional; settings: 168 h; procedure, shortened: as §1
Fusarium solani [6] = experiment: Antimicrobial activity against Fusarium solani at 200 ug/ml after 7 days; format: functional; settings: 168 h; procedure, shortened: as §1
Bacillus subtilis [7] = experiment: Antimicrobial activity against Bacillus subtilis at 1 mg/ml by agar-well diffusion method; format: functional; settings: read-out: IZ; procedure, shortened: as §2
Staphylococcus aureus = experiment: Antimicrobial activity against Staphylococcus aureus at 1 mg/ml by agar-well diffusion method; format: functional; settings: read-out: IZ; procedure, shortened: as §2
Bacillus subtilis [8] = experiment: Antimicrobial activity against Bacillus subtilis after 24 hrs by disk diffusion assay; format: functional
Procedure, shortened: (§3)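 MIC by disc diffusion, using discs prepared with 10, 25, 50 and 100 µg/mL of compound.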

Aspergillus flavus = experiment: Antimicrobial activity against Aspergillus flavus at 200 ug/ml after 7 days; format: functional; settings: 168 h; procedure, shortened: as §1
Fusarium solani [9] = experiment: Antimicrobial activity against Fusarium solani after 7 days; format: functional
Trichophyton longifusum = experiment: Antimicrobial activity against Trichophyton longifusum after 7 days; format: functional
Microsporum canis = experiment: Antimicrobial activity against Microsporum canis after 7 days; format: functional
Nakaseomyces glabratus [10] = experiment: Antimicrobial activity against Candida glabrata after 7 days; format: functional
Candida albicans [11] = experiment: Antimicrobial activity against Candida albicans after 7 days; format: functional
Salmonella enterica [12] = experiment: Antimicrobial activity against Salmonella typhi after 24 hrs by disk diffusion assay; format: functional, Salmonella enterica subsp. enterica serovar Typhi
Shigella flexneri [13] = experiment: Antimicrobial activity against Shigella flexneri after 24 hrs by disk diffusion assay; format: functional; procedure, shortened: as §3
Escherichia coli [14] = experiment: Antimicrobial activity against Escherichia coli after 24 hrs by disk diffusion assay; format: functional; procedure, shortened: as §3

SMILES	growth inhibition at 200 µg/mL (Nakaseomyces glabratus [1]) [%]	zone of inhibition at 1000 µg/mL (Shigella flexneri [2]) [mm]	zone of inhibition at 1000 µg/mL (Escherichia coli [3]) [mm]	zone of inhibition at 1000 µg/mL (Salmonella enterica [4]) [mm]	zone of inhibition at 1000 µg/mL (Pseudomonas aeruginosa) [mm]	growth inhibition at 200 µg/mL (Candida albicans [5]) [%]	growth inhibition at 200 µg/mL (Fusarium solani [6]) [%]	zone of inhibition at 1000 µg/mL (Bacillus subtilis [7]) [mm]	zone of inhibition at 1000 µg/mL (Staphylococcus aureus) [mm]	MIC (Bacillus subtilis [8]) [µM]	growth inhibition at 200 µg/mL (Aspergillus flavus) [%]	MIC (Fusarium solani [9]) [µM]	MIC (Trichophyton longifusum) [µM]	MIC (Microsporum canis) [µM]	MIC (Nakaseomyces glabratus [10]) [µM]	MIC (Candida albicans [11]) [µM]	MIC (Salmonella enterica [12]) [µM]	MIC (Shigella flexneri [13]) [µM]	MIC (Escherichia coli [14]) [µM]
Cc1cc(NS(=O)(=O)c2ccc(/N=C/c3c[nH]c4ccccc34)cc2)no1	40	20	22	19	17	25	45	23	19	263 (≈ 100 µg/mL)	45	–	–	–	–	–	–	–	–
Clc1ccc(COC(Cn2ccnc2)c2ccc(Cl)cc2Cl)c(Cl)c1 (stereo not given) [MICONAZOLE]	–	–	–	–	–	–	–	–	–	–	–	176 (≈ 73.3 µg/mL)	168 (≈ 70 µg/mL)	236 (≈ 98.4 µg/mL)	266 (≈ 111 µg/mL)	266 (≈ 111 µg/mL)	–	–	–
N=C(N)NS(=O)(=O)c1ccc(/N=C/c2c[nH]c3ccccc23)cc1	55	22	23	23	18	35	35	23	22	146 (≈ 50 µg/mL)	30	–	–	–	–	–	293 (≈ 100 µg/mL)	146 (≈ 50 µg/mL)	–
C[C@@H](O)[C@H]1C(=O)N2C(C(=O)O)=C(SCCNC=N)C[C@H]12 [IMIPENEM ANHYDROUS]	–	27	30	27	26	–	–	28	30	–	–	–	–	–	–	–	–	–	–
Cc1noc(NS(=O)(=O)c2ccc(/N=C/c3c[nH]c4ccccc34)cc2)c1C	55	19	23	20	19	45	65	17	20	–	55	–	–	–	–	–	–	–	–
NS(=O)(=O)c1ccc(/N=C/c2c[nH]c3ccccc23)cc1	25	18	21	20	19	40	43	20	18	–	55	–	–	–	–	–	–	–	–
Cc1cc(C)nc(NS(=O)(=O)c2ccc(/N=C/c3c[nH]c4ccccc34)cc2)n1	28	19	24	22	20	60	75	18	23	–	55	–	–	–	–	–	247 (≈ 100 µg/mL)	–	123 (≈ 50 µg/mL)
O=S(=O)(Nc1ncccn1)c1ccc(/N=C/c2c[nH]c3ccccc23)cc1	20	18	19	17	20	35	70	19	19	–	25	–	–	–	–	–	–	–	–
O=S(=O)(Nc1nccs1)c1ccc(/N=C/c2c[nH]c3ccccc23)cc1	60	23	24	23	20	40	80	24	23	–	30	–	–	–	–	–	262 (≈ 100 µg/mL)	131 (≈ 50 µg/mL)	262 (≈ 100 µg/mL)
